IMP-1 inhibitor: IMP-1 metallo-beta-lactamase inhibitors, primary screen, biochemical, epi-absorbance readout, Pseudomonas aeruginosa enzyme. hit rate 0.45% among 290,000. metallo-beta-lactamase IMP-1 (Pseudomonas aeruginosa). purified IMP-1, nitrocefin hydrolysis, epi-absorbance fluorescence. AID 1556, 2009. inhibition, % at 5.6 µM;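 active = inhibition above the mean plus 3 SD of all compounds in the same screening run, cut at about 4.5% in these data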;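 also: 0% = IMP-1 with DMSO and 100% = DMSO wells lacking enzyme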
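assay system = purified recombinant IMP-1 metallo-beta-lactamase enzyme | schedule = 15 min preincubation plus 25 min reaction at 25 °C | signal = Epi-absorbance fluorescence, 480 nm excitation, 530 nm emission | read-out basis = percent inhibition from optical density relative to buffer-blank wells | controls = IMP-1 with DMSO as 0%, enzyme-free DMSO as 100%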
ASAP1 inh: inhibitors of human ASAP1 ArfGAP activity, primary screen, biochemical, fluorescence polarization; Arf-GAP with SH3 domain, ANK repeat and PH domain-containing protein 1 (Homo sapiens), …; ASAP1-stimulated ARF1 GTP hydrolysis, GDP FP detection; inhibition, % at 16.5 µM; hit rate 0.19% among 360,000; AID 624377, 2012; in the data active = inhibition above about 25%;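 also: 0% = vehicle with enzyme and substrate and 100% = no enzyme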
Target sequence (Q9ULH1 325-724 limits assumed): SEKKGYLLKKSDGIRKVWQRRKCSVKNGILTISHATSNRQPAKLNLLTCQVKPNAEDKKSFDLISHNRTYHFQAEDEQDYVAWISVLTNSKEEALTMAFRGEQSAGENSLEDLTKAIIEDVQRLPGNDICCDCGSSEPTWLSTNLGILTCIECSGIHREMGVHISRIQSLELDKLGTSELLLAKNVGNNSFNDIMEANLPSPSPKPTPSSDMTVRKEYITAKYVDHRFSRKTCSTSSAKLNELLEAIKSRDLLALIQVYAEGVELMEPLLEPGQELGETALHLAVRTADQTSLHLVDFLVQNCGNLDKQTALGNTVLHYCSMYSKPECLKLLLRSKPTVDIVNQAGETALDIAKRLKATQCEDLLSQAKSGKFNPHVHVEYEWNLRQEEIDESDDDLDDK
PHOSPHO1 block: PubChem AID 1565; Phosphoethanolamine/phosphocholine phosphatase (Homo sapiens), Q8TCT1; recombinant PHOSPHO1, absorbance phosphatase assay; inhibition, % at 13.3 µM; hit rate 1.1% among 290,000; in the data active = inhibition above about 60%
Target sequence (Q8TCT1 whole entry, looked up): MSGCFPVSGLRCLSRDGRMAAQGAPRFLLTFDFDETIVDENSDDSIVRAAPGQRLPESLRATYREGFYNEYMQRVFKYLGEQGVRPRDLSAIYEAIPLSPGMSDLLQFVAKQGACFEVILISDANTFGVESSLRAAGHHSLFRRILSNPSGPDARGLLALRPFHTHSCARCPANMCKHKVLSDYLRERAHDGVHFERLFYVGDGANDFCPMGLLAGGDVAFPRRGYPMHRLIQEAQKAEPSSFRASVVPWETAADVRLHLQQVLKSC
ARFGAP1 inhibitor: inhibitors of rat ARFGAP1 GAP activity, primary screen, biochemical, fluorescence polarization, GDP tracer. ADP-ribosylation factor GTPase-activating protein 1 (Rattus norvegicus), Q62848. inhibition, % at 16.5 µM. Arfgap1-stimulated ARF1 GTP hydrolysis, GDP FP detection. hit rate 0.26% among 360,000;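 active = inhibition above a per-plate limit, mean inhibition of low control wells plus 3 SD, cut at about 25% in these data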;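 also: 0% = DMSO wells with enzyme and 100% = wells lacking Arfgap1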
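System: truncated rat Arfgap1 GAP domain / Medium: HEPES-based buffer, pH 7.5 / Also added: N-terminally truncated human ARF1-GTP substrate / Incubation: enzyme reaction 120 min at 25 °C after 20 min preincubation / Measured by: FP of antibody-bound GDP Alexa 633 tracer, ex 620/em 688 nm / Replicates: singlicate, each compound tested once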
Calb FLC: C. albicans growth inhibition with fluconazole, primary screen, CaCi-2 strain, Alamar Blue fluorescence | C. albicans CaCi-2 + fluconazole, 48 h | growth inhibition, % (test concentration not listed) | hit rate 0.57% among 300,000;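 active = growth inhibition above about 58% in most replicates, limit read from the data, passing the limit was not always enough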;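 also: all wells also contain fluconazole at 8 µg/ml as a sub-toxic cotreatment; 0% = median of DMSO wells and 100% = median of geldanamycin control wells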
VIM-2 inh: VIM-2 metallo-beta-lactamase inhibitors, primary screen, biochemical, epi-absorbance readout, Pseudomonas aeruginosa enzyme; hit rate 0.89% among 290,000; purified VIM-2, nitrocefin hydrolysis, epi-absorbance fluorescence; inhibition, % at 5.6 µM; AID 1527, 2009;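 active = inhibition above the mean of all tested compounds plus 3 SD, cutoff set per screening run, cut at about 7.5% in these data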;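 also: red hydrolysis product quenches plate fluorescence so inhibitors raise well fluorescence; 0% = enzyme with DMSO and 100% = DMSO without enzyme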
* = called active by the depositor; ? = inconclusive; . = not tested or not shown. The list is not random: actives were taken first. Their share in the collection is about 2.6%.

SMILES	IMP-1 inhibitor	ASAP1 inh	PHOSPHO1 block	ARFGAP1 inhibitor	Calb FLC	VIM-2 inh
CCCCCCc1c(C)c2ccc(OCC(=O)N3CCC[C@H]3C(=O)O)c(C)c2oc1=O	-1.8	-9.8	28.6	3.9	-3.8	-4.3
CC(C)C[C@H](NC(=O)C1CCCC1)C(=O)N1CCC[C@H]1C(=O)NCc1ccccc1	.	12.0	.	-6.5	.	.
COc1ccc(C2C(C(=O)OCC(=O)N3CCCCC3)CCC(=O)N2c2ccc(OC)cc2)cc1 (stereo unspecified)	-1.9	4.2	67.5*	-11.4	19.8	-2.0
O=C(c1ccc2c(c1)OCO2)N1CCC2(CC1)Oc1ccc(F)cc1C(=O)C21CC(c2ccccc2)=NO1 (stereo unspecified)	.	16.3	8.9	-9.2	77.2*	.
COc1ccc(Cl)cc1C(=O)Nc1ccncc1	-1.3	13.4	12.8	2.2	36.0	2.3
CC1OC(CCc2cccc(Cl)c2)Cc2[nH]c(=S)[nH]c(=O)c21 (stereo unspecified)	.	2.2	.	-3.8	.	.
CSc1nc(SCC(=O)O)c2sc3nc(-c4ccccc4)c4c(c3c2n1)CCC4	64.4*	0.4	-44.0	-1.2	-7.1	-1.0
Cn1c(COc2ccc(Cl)cc2)nnc1SCc1ncc(-c2ccccc2)o1	-2.0	-1.1	79.5*	-15.0	31.4	-4.5
O=C(N/N=C/c1ccc(OC(=O)c2cccc(Br)c2)cc1)c1cccnc1	9.7*	0.2	37.0	0.7	22.3	-1.2
CC(C)NC(=O)N1Cc2cc(C(=O)NC3CCC3)nc(-c3cccc(-c4cncnc4)c3)c2[C@H]1CCO	.	8.3	.	7.0	.	.
COc1ccc(Cn2cc(CN3CCc4onc(-c5ccc(Br)cc5)c4C3=O)nn2)cc1	.	-2.3	.	-6.0	.	.
COc1ccc(/C=C/C(=O)c2ccccn2)cc1	0.8	-10.2	16.3	11.5	36.3	9.6*
O=C(/C=C1\NC2(CCCC2)Cc2ccccc21)C(=O)N/N=C/c1ccccc1O	-3.4	-1.9	-18.4	5.7	95.3*	-4.3
Cc1cc(NC(=O)C2(C)CCN2C(C)C)c2ccccc2n1 (stereo unspecified)	.	1.9	.	0.9	.	.
CC(C)C(=O)N(c1cc2sc(=O)oc2c2ccccc12)S(=O)(=O)c1cccs1	-2.1	21.7	92.1*	3.5	?	-0.6
CN1CCN(CCCNC(=O)c2ccc3c(Cl)c4c(nc3c2)CCCC4)CC1	0.5	-5.0	33.2	5.1	3.3	9.4*
COc1ccc(C2CC(=O)C(c3cccc(OC)c3)=CN2Cc2ccccc2)cc1 (stereo unspecified)	.	9.9	.	-5.3	.	.
OC[C@@H]1CN(Cc2cccs2)C[C@H](n2cnc3c(NCc4ccc(F)cc4)ncnc32)O1	.	6.7	.	-2.5	.	.
COC(=O)c1ccc(NC(=O)CS(=O)(=O)Cc2ccccc2)cc1	-0.7	-8.9	-6.8	9.7	-2.4	-0.9
Cc1ccc(-n2nc3c(c2NC(=O)c2ccc(Br)o2)CSC3)c(C)c1	-4.0	-1.3	14.1	-6.7	17.6	-2.2
CC[C@H](C)Cc1cn([C@@H](CCCCN)C(=O)NCCCCCCCCCCC(=O)N2CCNCC2)nn1	.	6.6	.	-1.3	1.6	.
O=C(NCC1CCCO1)c1ccc(Cl)c(NS(=O)(=O)c2ccc(F)cc2)c1 (stereo unspecified)	.	-5.2	.	-11.1	.	.
Nc1ccc(C(=O)c2cccs2)cc1[N+](=O)[O-]	-2.5	6.3	39.5	-2.4	125.7*	-1.7
NC(=O)c1ncn([C@@H]2O[C@H](C(=O)N3CCCN(Cc4ccccc4F)CC3)[C@@H](O)[C@H]2O)n1	.	-3.2	.	9.9	.	.
Cc1cc2c(c(=O)o1)[C@@]1(C(=O)N(C)c3ccccc31)C1=C(CC3(CCCCC3)OC1=O)O2	.	0.7	.	10.8	.	.
SMILES	IMP-1 inhibitor	ASAP1 inh	PHOSPHO1 block	ARFGAP1 inhibitor	Calb FLC	VIM-2 inh
CCOC(=O)c1c[nH]c2c(C)ccc(Cl)c2c1=O	-1.7	2.4	27.4	4.1	-8.8	6.2
CC(C)CCNCC(=O)NC(c1ccccc1)c1ccccc1	-0.3	-10.4	-23.7	-1.8	114.8*	-5.7
CC1=C(C(=O)N2CCCCCC2)CC(CC(=O)NCCCCc2ccccc2)C(=O)N1CCC1=CCCCC1 (stereo unspecified)	.	1.0	.	4.0	.	.
COCCNc1nc(NCCCN2CCCC2=O)c2sc(-c3ccccc3)cc2n1	.	18.7	.	1.6	.	.
Cc1ccc(NC(=O)Nc2nnc(-c3ccncc3)s2)cc1C	-1.4	-2.9	-14.7	7.0	53.0	2.3
CC(=O)Nc1cccc(Oc2nc(-c3ccccn3)nc3ccccc23)c1	-4.0	-11.9	23.9	0.4	-1.0	-0.7
CC(C)(C)c1ccc(C#C[C@@H]2C=C[C@@H](O)[C@@H](COC(=O)NCc3ccccc3)O2)cc1	.	6.8	.	-1.9	.	.
COc1ccc(S(=O)(=O)Nc2cccnc2)c(C)c1C	4.6*	1.2	39.5	-10.7	-3.5	-1.1
CC(CC(=O)O)CC(=O)Nc1cc([N+](=O)[O-])ccc1O (stereo unspecified)	-4.5	9.3	-13.4	20.2	-11.2	-3.8
Cc1cc(=O)n(-c2ccc(O)cc2)[nH]1	-3.9	0.1	48.6	-7.7	6.5	-1.2
N#C/C(=C(/O)COC(=O)c1ccccc1O)c1nc2ccccc2s1	-0.7	8.1	37.8	-2.3	83.3*	-2.9
COC(=O)c1ccc(Nc2cc(C)nc3nc(C)nn23)cc1	1.6	-2.2	-3.7	0.6	6.2	7.2
CC(C)(CNC(=O)c1cc2ccccc2o1)N1CCOCC1	-3.7	-8.9	67.5*	17.7	-5.2	0.0
Cc1cc(C)c(S(=O)(=O)N2CCOC2CNC(=O)C(=O)NCCCn2ccnc2)c(C)c1 (stereo unspecified)	7.0*	6.0	4.1	3.3	-5.4	-1.5
NC(=O)c1c(N)sc2c1CCCCC2	0.0	8.3	97.1*	2.7	15.6	-1.1
COc1cccc(C2=CC(c3ccc(N(C)C)cc3)n3nnnc3N2)c1 (stereo unspecified)	0.0	3.0	63.2*	-1.7	-12.5	0.0
Cc1cccc(C2CC3(CC(C)(C)NC(=S)N3)Oc3cc(O)ccc32)c1 (stereo unspecified)	-4.5	7.9	42.0	-7.8	79.5*	-4.5
